# Compounds with a hit are over-represented: about 2.2% of the library has one in this group of screens.
# SIRT5 inh: SIRT5 desuccinylase inhibitors, primary screen, biochemical, fluorescence imaging, single point, set 5; 330,000 compounds, 1.1% hits; Purified SirT5, succinyl-peptide AMC, trypsin-coupled fluorescence; inhibition, % at 15 µM; NAD-dependent protein deacylase sirtuin-5, mitochondrial (Homo sapiens), Q9NXA8; in the data active means inhibition above about 15%
# PGC1a acetyl inh: inhibitors of PGC1a acetylation signal, primary screen, cell-based, U2OS, AlphaScreen, inhibitor mode; inhibition, % at 15.6 µM; AlphaScreen anti-acetyl-lysine; with virally co-expressed GCN5 acetyltransferase; 350,000 compounds, 0.17% hits; AID 651687, 2012;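 active means every replicate shows inhibition of at least 40%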;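 further: 0% = neutral control wells and 100% = positive control wells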
# ERAP1 inh: human ERAP1 aminopeptidase inhibitors, primary screen, biochemical, single point, plate reader; 340,000 compounds, 0.15% hits; recombinant ERAP1, Leu-AMC fluorescence, 60 min; inhibition, % at 10.7 µM;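 active means mean replicate inhibition of at least 30%, or all replicates individually reaching that 30% level; inactive means mean below 30% and not every replicate reaching it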;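 further: 0% = neutral control wells and 100% = L-leucinethiol positive control wells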
# Target sequence (Q9NZ08 whole entry, looked up): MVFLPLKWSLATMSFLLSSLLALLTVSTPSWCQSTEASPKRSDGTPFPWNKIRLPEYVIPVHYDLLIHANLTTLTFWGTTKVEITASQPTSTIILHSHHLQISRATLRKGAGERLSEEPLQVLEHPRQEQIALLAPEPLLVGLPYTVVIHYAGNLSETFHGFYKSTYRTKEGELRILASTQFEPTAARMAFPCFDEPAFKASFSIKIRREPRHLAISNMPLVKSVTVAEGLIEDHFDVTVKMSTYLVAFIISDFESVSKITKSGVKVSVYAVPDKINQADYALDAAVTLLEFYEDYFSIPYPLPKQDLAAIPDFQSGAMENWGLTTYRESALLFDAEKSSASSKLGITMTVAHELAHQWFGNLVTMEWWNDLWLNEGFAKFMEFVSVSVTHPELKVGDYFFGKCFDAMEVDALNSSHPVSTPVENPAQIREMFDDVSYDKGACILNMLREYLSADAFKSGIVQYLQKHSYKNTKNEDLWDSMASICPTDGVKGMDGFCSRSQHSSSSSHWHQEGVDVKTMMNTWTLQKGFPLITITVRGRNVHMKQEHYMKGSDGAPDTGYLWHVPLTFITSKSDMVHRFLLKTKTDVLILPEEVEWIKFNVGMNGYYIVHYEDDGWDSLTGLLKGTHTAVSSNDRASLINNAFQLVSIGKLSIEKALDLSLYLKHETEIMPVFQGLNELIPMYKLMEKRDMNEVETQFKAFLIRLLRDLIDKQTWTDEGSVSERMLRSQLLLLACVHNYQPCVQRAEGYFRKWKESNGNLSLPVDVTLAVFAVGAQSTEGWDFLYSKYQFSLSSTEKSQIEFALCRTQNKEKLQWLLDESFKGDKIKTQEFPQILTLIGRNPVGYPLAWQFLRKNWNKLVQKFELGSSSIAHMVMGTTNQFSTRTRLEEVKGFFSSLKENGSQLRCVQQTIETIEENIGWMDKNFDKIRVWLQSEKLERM
# FGF22 binding-1: binders of human FGF22 protein, primary screen, FGF22 synaptogenesis inhibitor project, biophysical, thermal shift, single point. Fibroblast growth factor 22 (Homo sapiens), Q9HCT0. recombinant FGF22 thermal shift, SYPRO orange fluorescence; percent of sucrose octasulfate shift, DMSO zero. activity (Tm shift, normalised), % at 9.99 µM. 340,000 compounds, 1.5% hits;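 active means mean Tm shift, scaled 0 neutral to 100 positive control, at about 1.3% or above, every replicate too, limit read from the data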
# FN deposition inh: inhibitors of fibronectin matrix deposition, primary screen, AH1F cells, Alexa488-fibronectin fluorescence, plate reader. AH1F fibroblasts, overnight. inhibition, % at 12.6 µM. 350,000 compounds, 0.086% hits. AID 743247, 2014;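 active means mean inhibition across replicates of 30% or more, regardless of how many single replicates reach that level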;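 further: positive control wells lacked labelled fibronectin entirely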
#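 Assay system: AH1F fibroblasts assembling fluorescent fibronectin matrix; Amount: 10000 AH1F cells per well; Buffer or medium: DMEM, 2% serum; Probe or stimulus: Alexa488-fibronectin, 24 nM final in well; Doses: single compound dose, delivered by pin transfer; Incubation: 1 h adhesion, overnight exposure; Measured by: fluorescence 485/525 nm; Read-out: fibronectin deposition inhibition.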
# FGF22 binding-2: binders of human FGF22 protein, dose response, FGF22 synaptogenesis inhibitor project, biophysical, thermal shift, cherry-pick retest. shares compounds with FGF22 binding-1. thermal shift activity, °C (ΔTm) at 38 µM. 1,000 compounds, 2% hits. recombinant FGF22 thermal shift, SYPRO orange fluorescence. AID 720646, 2013;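 active means fitted rise in melting shift crosses a set limit at or below the top valid dose tested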
# FGF22 TSA DP: binders of human FGF22 protein, dose response, FGF22 synaptogenesis inhibitor project, biophysical, thermal shift, dry powder | AID 743017, 2013 | Thermal shift assay, SYPRO orange, melting temperature shift | 50 tested, under 10 active | shares compounds with FGF22 binding-1 | Tm shift (activity), % at 38 µM;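 active means compounds whose fitted dose curve of melting temperature shift rises past a set threshold within the tested doses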
# SYPRO no-protein: compound-only thermal shift signal without protein, dose response, artefact control for FGF22 binder project, biochemical, cherry-picked samples, RT-PCR instrument; AC50, µM (doses to about 38 µM); 1,000 compounds, 2% hits; shares compounds with FGF22 binding-1; compound-only SYPRO orange thermal shift counter-screen, no protein; AID 743019, 2013;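 active means rising signal whose fitted curve reaches the 0.54 level within the top valid dose, showing a melting point, actives reach about 13 µM in these data; inactive means the rest, including activity in the opposite direction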; further: value is where the raw curve crosses a fixed level and not half-maximal
# Numbers without * were called inactive; i = inactive; x = no result shown; ! = not active in a repeat; [ ] = dose if it differs, or a comment.
SMILES,SIRT5 inh,PGC1a acetyl inh,ERAP1 inh,FGF22 binding-1,FN deposition inh,FGF22 binding-2,SYPRO no-protein,others
O=C(C[C@H]1CC[C@@H]2[C@H](COC[C@H](O)CN2S(=O)(=O)c2cccc(Cl)c2)O1)Nc1ccccc1,1,-7,-2,1.4*,-5,0.041[42 µM],i,FGF22 TSA DP=0
O=C(O)c1ccc(NC(=O)c2cccc(S(=O)(=O)Nc3ccc(C(=O)O)cc3)c2)cc1,6,-7,0,2.1*,3,0.22,i,
O=[N+]([O-])c1ccc2oc(/C=C/c3ccc(O)cc3)nc2c1,x,-3,-2,1.8*,-2,0.074,i,
C[C@@H]1CN([C@@H](C)CO)C(=O)c2cccc(NS(=O)(=O)c3ccc(Cl)cc3)c2O[C@@H]1CN(C)Cc1ccncc1,4,0,3,0,x,x,x,
COc1ccc2c3c(n(C)c2c1)[C@H](CO)N(C(=O)NC1CCCC1)CC31CCN(C)CC1,1,x,10,0,x,x,x,
CCCCN(C(=O)c1ccc2c(c1)OCCO2)c1c(N)n(CCCC)c(=O)[nH]c1=O,-3,1,2,21*,3,0.11,i,
O=C(Cn1cc(COc2ccc(Br)cc2)nn1)c1ccc(O)cc1,3,1,0,1.5*,x,0.019,i,
COc1ccccc1C(=O)C1CCCN(C(=O)c2cc(C(C)C)no2)C1 (stereo not given),-3,x,-2,0,-1,x,x,
COc1ccc(/C=C/C(=O)c2ccc([N+](=O)[O-])o2)cc1,x,-7,1,0,-4,x,x,
O=C(Nc1ccc2c(c1)OCO2)c1cnn2cccnc12,-3,8,-1,1.9*,x,0.13,i,
C/C(=N\NC(=O)c1nnn(-c2nonc2N)c1CSc1ccc(C)cc1)c1cccnc1,-6,3,1,1.7*,0,-0.024,i,
COCC(=O)NC[C@H]1N[C@H](CO)[C@H]1c1ccc(C2=CCCCC2)cc1,37*,1,-3,0,-7,x,x,
Nc1nnc(CC(=O)N/N=C/c2cc([N+](=O)[O-])cc(Br)c2O)s1,47*,8,1,1.8*,0,x,i,
CC(=O)N1c2ccc(S(=O)(=O)N3CCCC(C(=O)Nc4ccc(C)cc4)C3)cc2CC1C (stereo not given),-2,-8,1,0,-1,x,x,
Cc1ccc(-c2ccc([C@@H]3[C@@H](CO)N4C(=O)CN(C(=O)c5ccc(F)cc5)C[C@H]34)cc2)cc1,-3,-20,3,1.2*,x,-0.12,i,
O=C(CN(Cc1ccccc1)S(=O)(=O)c1ccccc1)N/N=C/c1ccccc1C(=O)O,1,0,-5,2.3*,7,-0.1,i,
Cc1ccc(-c2cc(-c3ccc(C)cc3O)[nH]n2)cc1,-1,-4,0,0,-2,x,x,
CC(C)C#Cc1ccc([C@@H]2[C@@H](CO)N3C(=O)CN(C(=O)C4CCCCC4)C[C@@H]23)cc1,2,-13,0,1.3*,x,0.22,i,
CN(C)CC(=O)N1CC2(C1)[C@H](c1ccccc1)[C@H](CO)N2C(=O)C1CCCC1,3,-9,0,x,7,x,x,
CC(=O)OCC1=C(C(=O)O)N2C(=O)[C@@H](NC(=O)Cc3ccccc3)[C@H]2SC1,1,5,0,0,x,x,x,
COc1ccc(NC(=O)N(C)C[C@@H]2Oc3ccc(NC(=O)NC(C)C)cc3CC(=O)N([C@H](C)CO)C[C@H]2C)cc1,1,6,1,0,-18,x,x,
C[C@@H]1CN([C@@H](C)CO)C(=O)c2cc(NS(=O)(=O)c3ccccc3)ccc2O[C@@H](C)CCCCO[C@H]1CN(C)Cc1ccncc1,6,4,-6,0,-15,x,x,
COc1ccc(-c2cn(CC[C@@H]3CC[C@H](NC(=O)Nc4ccc(F)cc4)[C@@H](CO)O3)nn2)cc1,0,x,-2,x,-9,x,x,
O=C(Nc1ccccc1)N1C[C@@H]2[C@H](c3ccccc31)[C@H](CO)N2C(=O)c1ccccc1F,x,-1,x,x,0,x,x,
COc1ccc(C(=O)N2C[C@@H]3[C@H](c4ccccc42)[C@@H](CO)N3Cc2ccccc2)cc1,12,-2,1,1.3*,x,0.12[42 µM],i,
SMILES,SIRT5 inh,PGC1a acetyl inh,ERAP1 inh,FGF22 binding-1,FN deposition inh,FGF22 binding-2,SYPRO no-protein,others
NC(=O)NCC#Cc1ccc2c(c1)[C@]1(C(=O)N2)[C@H](c2ccccc2OCCO)N2[C@H](c3ccccc3)[C@H](c3ccccc3)OC(=O)[C@H]2[C@@H]1C(=O)N1CCCCCCC1,9,9,0,0,x,x,x,
O=S(=O)(c1ccc(F)cc1)c1snnc1-c1ccccc1,0,x,8,0,4,x,x,
Cc1nn(Cc2ccccc2)c(C)c1/C=N/NC(=O)c1cccnc1,2,x,-3,0,0,x,x,
C/C=C/c1ccc([C@H]2[C@@H](CO)N(C(C)=O)C23CN(C(=O)NC2CCCC2)C3)cc1,4,x,3,x,-8,x,x,
O=C(c1cccs1)N1CCN(c2nc3c(F)cc(F)cc3s2)CC1,18*,5,3,0,-1,x,x,
O=[N+]([O-])c1ccc2nc(-c3ccc(Cl)cc3)[nH]c2c1,-2,x,-4,1.8*,-13,0.059,i,
O=C(C[C@H]1C=C[C@@H](NS(=O)(=O)c2ccc(F)cc2)[C@@H](CO)O1)NCc1ccccc1F,-3,6,-3,x,x,x,x,
O=C(C[C@@H]1CC[C@H]2[C@@H](COC[C@@H](O)CN2S(=O)(=O)c2cccc(F)c2)O1)Nc1ccccc1,x,-4,x,2.3*,8,-1.1,i,

# Source: PubChem BioAssay (Broad Institute)
